Pemphigus Ab inh: human desmoglein-3 autoantibody binding inhibition; P32926; DSG3-coupled beads, scFv-anti-DSG3-GFP binding, flow cytometry; active compounds read low; binding (percent of control), % at 10 µM; 0.48% of 310,000 active; AID 588358;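 active means binding more than 3 SD below its plate's average and above zero; inconclusive means below that plate limit but binding exactly zero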;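 further: hits lower antibody fragment binding to DSG3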
TRPC4 agonist: opens the mouse TRPC4 cation channel. Q9QUQ5. HEK293 TRPC4beta/mu-opioid, Fluo4 calcium fluorescence; active compounds read high. B-score at 10 µM. 0.49% of 310,000 active;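 active means B-score above 5 SD of library B-scores, and initial fluorescence ratio not above library mean plus 5 SD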;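 further: positive B-score marks a calcium rise read as TRPC4 activation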
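Assay system: HEK293 stable line with TRPC4beta plus mu-opioid receptor; schedule: 45 min room-temperature Fluo4 loading, 110 s read; technique: kinetic Fluo4 calcium fluorescence; evaluation: integrated baseline-normalised fluorescence ratio, converted to per-well B score; controls: buffer (low) and maximal DAMGO (high)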
TRPC6 inh: mouse TRPC6 channel inhibition; HEK293-TRPC6, membrane potential dye, ACh-evoked depolarization; active compounds read low; B-score at 10 µM; 1.1% of 310,000 active;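 active means B-score under library mean minus 3 SD, initial fluorescence not abnormally high, positive integrated signal ratio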;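 further: B-score derived from integrated fluorescence ratio over the kinetic read; more negative B-score means stronger inhibition of depolarization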
Target sequence (Q61143 whole entry, looked up): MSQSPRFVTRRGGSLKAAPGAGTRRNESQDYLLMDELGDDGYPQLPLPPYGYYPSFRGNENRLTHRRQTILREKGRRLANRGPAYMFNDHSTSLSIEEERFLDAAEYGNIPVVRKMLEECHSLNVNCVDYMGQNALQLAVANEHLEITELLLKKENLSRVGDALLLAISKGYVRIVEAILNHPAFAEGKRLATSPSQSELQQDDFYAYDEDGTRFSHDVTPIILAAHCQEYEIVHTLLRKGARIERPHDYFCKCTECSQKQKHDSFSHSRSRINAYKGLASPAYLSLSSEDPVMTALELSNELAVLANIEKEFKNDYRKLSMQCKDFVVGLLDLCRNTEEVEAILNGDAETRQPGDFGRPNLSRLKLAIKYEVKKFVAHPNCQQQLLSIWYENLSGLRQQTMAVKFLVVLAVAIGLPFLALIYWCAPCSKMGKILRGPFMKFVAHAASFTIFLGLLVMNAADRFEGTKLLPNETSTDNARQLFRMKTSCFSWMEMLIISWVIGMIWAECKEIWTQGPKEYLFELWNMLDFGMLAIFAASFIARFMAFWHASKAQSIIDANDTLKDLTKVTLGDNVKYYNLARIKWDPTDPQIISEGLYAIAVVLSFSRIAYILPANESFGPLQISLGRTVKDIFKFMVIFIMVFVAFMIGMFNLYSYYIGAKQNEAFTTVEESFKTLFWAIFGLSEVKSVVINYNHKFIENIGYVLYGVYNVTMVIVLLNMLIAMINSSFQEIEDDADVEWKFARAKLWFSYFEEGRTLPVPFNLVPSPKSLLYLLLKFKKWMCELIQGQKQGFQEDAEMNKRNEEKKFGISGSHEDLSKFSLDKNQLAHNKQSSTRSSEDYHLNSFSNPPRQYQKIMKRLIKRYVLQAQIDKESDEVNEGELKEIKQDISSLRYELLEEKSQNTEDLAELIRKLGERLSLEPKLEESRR
TRPC4 PAM: allosteric potentiators of mouse TRPC4 channel | Q9QUQ5 | HEK293 TRPC4beta/mu-opioid, DAMGO EC20, Fluo-4 Ca2+ flux; active compounds read high | B-score at 10 µM | 0.42% of 310,000 active | AID 2227;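 active means B-score of calcium response area above 5 SD of library B-scores, with initial fluorescence ratio within 5 SD of library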
TRPC6 activator: mouse TRPC6 channel activation; Q61143; HEK293-TRPC6 membrane potential dye fluorescence; active compounds read high; B-score at 10 µM; 0.13% of 310,000 active;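 active means B-score of the integrated fluorescence ratio above library mean plus 3 SD, and starting fluorescence ratio within library mean plus 5 SD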;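 further: higher score means more depolarization so channel activation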
TRPC4 inh: blocks the mouse TRPC4 cation channel | Q9QUQ5 | HEK293 TRPC4beta/mu-opioid, DAMGO-evoked Fluo4 calcium flux; active compounds read low | B-score at 10 µM | 0.39% of 300,000 active | AID 2247;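 active means B-score over 3 SD under the library average, no early fluorescence shift, positive overall ratio signal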
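test system = HEK293 cells with stable TRPC4beta plus mu-opioid receptor expression | detection = Fluo4 Ca2+ flux fluorescence | read-out = integrated fluorescence ratio relative to baseline, converted to per-well B score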
Each line names hits and unclear results; the compound was inactive in the other large screens. Only some compounds are listed: those with a hit (about 2.5% of all), similar ones and a draw of the others.

O=C(c1ccc2c(c1)OCO2)C1CCCN(Cc2cccn2-c2cccnc2)C1 (configuration not stated)	TRPC4 inh -6
CCC(=O)N1CCc2cc(Br)cc(S(=O)(=O)NCCCN(CC)Cc3ccccc3)c21	TRPC4 agonist 148
O=C1/C(=C/c2ccncc2)SC(=S)N1Cc1ccccc1	TRPC4 PAM 12
CC(=O)OCCCN1C(=O)c2cccc3cc(Br)cc(c23)C1=O	TRPC4 inh -6 (no result: Pemphigus Ab inh)
CSc1nc(SCC(=O)NCc2ccco2)c2c3c(sc2n1)CN(C)CC3	none
C=CCn1c(SCC(=O)N2CCN(c3ccccc3)CC2)nc2c([nH]c3ccccc32)c1=O	Pemphigus Ab inh 91.3
Cc1cccc(NC(=O)CNC(=O)CN2C(=O)NC3(CCCCC3C)C2=O)c1C (configuration not stated)	TRPC4 PAM 17
N#CCCN1CCCN(CCC#N)CCN(CCC#N)CCCN(CCC#N)CC1	none
O=C(CSc1nc2ccccc2c(=O)[nH]1)c1cccs1	none
CCc1cc[n+](C(C(=S)Nc2cccc(C)c2)=C([O-])c2ccc(C)c([N+](=O)[O-])c2)cc1	none (no result: TRPC4 agonist, TRPC6 inh, TRPC4 PAM, TRPC6 activator, TRPC4 inh)
CN1CCCC(OC(=O)c2cccc(Cl)c2)C1 (configuration not stated)	TRPC4 agonist 45, TRPC4 PAM 12 (no result: Pemphigus Ab inh)
CC(Oc1ccc(F)cc1)C(=O)Nc1ccccc1N1CCCCC1 (configuration not stated)	none (no result: Pemphigus Ab inh)
CN(Cc1nc(-c2ccc(Cl)cc2)no1)C(=O)c1ccc2c(c1)OCO2	none
Cc1cccc(NC(=O)Cn2cc(C(=O)C3CC3)c3ccccc32)c1C	Pemphigus Ab inh -14
CCNC(=S)N1CCC(C(O)(c2ccccc2)c2ccccc2)CC1	TRPC4 agonist 100, TRPC4 inh -6
COc1cc(C(=O)Oc2cccc(C(=S)N3CCOCC3)c2)cc(OC)c1OC	none
O=C(O)CN1C(=O)/C(=C/c2ccccc2Cl)Oc2ccccc21	none
C/C(CC(=O)Nc1ccccn1)=N\NC(=O)c1ccncc1	none (no result: Pemphigus Ab inh)
CCCCCCn1c(N2CCN(c3ccccc3)CC2)nc2c1c(=O)n(C)c(=O)n2C	TRPC4 PAM 94
CCOC(=O)c1c(NC(=O)COC)sc(C)c1C	none
C=CCc1ccccc1OCC(O)CN1CCN(c2ccccc2OC)CC1 (configuration not stated)	TRPC4 inh -6
NC(=S)N/N=C1/CCSc2ccc3ccccc3c21	TRPC4 PAM 17
CCC(=O)N1CCc2cc(S(=O)(=O)NCCN3CCCCC3CC)ccc21 (configuration not stated)	TRPC4 inh -9
COc1ccc(N(C(=O)CNC(=O)c2ccco2)C(C(=O)NCC2CCCO2)c2ccccc2)cc1 (configuration not stated)	TRPC4 PAM 11
O=C(NCCc1c[nH]c2ccccc12)C(=O)Nc1ccccc1	Pemphigus Ab inh 64
CC(C)CCOc1ccc(C(=O)NCC(c2ccco2)N(C)C)cc1 (configuration not stated)	TRPC4 inh -7 (no result: Pemphigus Ab inh)
CCN(CC)CCCN(C(=O)Cn1nnc(-c2ccc(OC)c(OC)c2)n1)C(C(=O)NC(C)(C)C)c1ccc(F)cc1 (configuration not stated)	none
O=C(NCC(c1ccco1)N1CCCC1)c1sc2ccccc2c1Cl (configuration not stated)	TRPC4 agonist 43 (no result: Pemphigus Ab inh)
CCOC(=O)C1(CCOc2ccccc2)CCN(Cc2ccc(C)o2)CC1	TRPC4 inh -6
Cc1ccc(N2CCN(C(=O)C3CCCN(c4ncnc5c4nc4n5CCCCC4)C3)CC2)c(C)c1 (configuration not stated)	none
CCN1C(=O)[C@H]2[C@@H](c3ccc(-c4ccc(C(C)=O)cc4)cc3)N3CCCC[C@@]3(C(=O)OC)[C@H]2C1=O	none
O=C(CSc1cccc[n+]1[O-])NN(c1ccccc1)c1ccccc1	none
CCOC(=O)CSc1nnc(-c2ccccc2NC(=O)c2ccccc2)o1	Pemphigus Ab inh 69
O=[N+]([O-])c1ccc(C[n+]2cccc3ccccc32)cc1	none
Cn1c(=O)n(C)c2cc(N3CCOCC3)c(NC(=O)c3ccc(F)cc3)cc21	none
COc1ccc(NC(C)=O)cc1NC(C)C(=O)Nc1cc(C(F)(F)F)ccc1N1CCOCC1 (configuration not stated)	TRPC4 PAM 27
Cc1n[nH]c(C)c1Cc1c(F)cccc1Cl	TRPC4 inh -6 (no result: Pemphigus Ab inh)
Nc1o[nH]c(=O)c1C1CCCCC1	none (no result: TRPC4 agonist, TRPC6 inh, TRPC4 PAM, TRPC6 activator, TRPC4 inh)
Cc1ccccc1CNc1nnnn1C	none
CCCCN(CC)CCNC(=O)c1cc2c(-c3ccccc3F)nn(C)c2s1	none
CC(C)(C)c1cc(C(=O)CCN2CCOCC2)cc(C(C)(C)C)c1O	TRPC4 PAM 11
O=C(CCN1CCOCC1)c1ccc(N2CCCCC2)cc1	none (no result: TRPC4 agonist, TRPC6 inh, TRPC4 PAM, TRPC6 activator, TRPC4 inh)
COc1ccc(OCC(O)Cn2c(=N)n(Cc3ccccc3)c3ccccc32)cc1 (configuration not stated)	none
O=[N+]([O-])c1cc(C(F)(F)F)ccc1N1CCCNCC1	TRPC4 agonist 83, TRPC4 PAM 42 (no result: Pemphigus Ab inh)
COc1cc(C=O)ccc1OC(=O)c1ccc(C(C)C)cc1	TRPC4 inh -6
O=C(COC(=O)CSc1ccc(Cl)cc1)Nc1ccc2[nH]c(=O)[nH]c2c1	Pemphigus Ab inh 99 (no result: TRPC4 agonist, TRPC6 inh, TRPC4 PAM, TRPC6 activator, TRPC4 inh)
CCn1c(=O)cc(OCC(=O)NCCCN2CC(C)CC(C)C2)c2ccccc21 (configuration not stated)	TRPC4 agonist 90
Cc1c(C(=O)NCC(c2ccco2)N(C)C)oc2c(Cl)cccc12 (configuration not stated)	TRPC4 inh -8
CCN(c1ccccc1)S(=O)(=O)c1ccc(Cl)c(NC(=O)c2ccc(=O)[nH]n2)c1	Pemphigus Ab inh 21 (no result: TRPC4 agonist, TRPC6 inh, TRPC4 PAM, TRPC6 activator, TRPC4 inh)
O=C1CCN(Cc2ccccc2)CCN1[C@H](COc1ccccc1)Cc1ccccc1	TRPC4 agonist 65 (no result: TRPC4 inh)
COC(=O)C1=C(C)N(Cc2ccccc2)C(=O)N[C@H]1c1ccccc1	none
Cc1ccc(CNC(=O)c2cc3c(=O)n(C)c4ccccc4c3n2C)cc1	none
CCCN(CCC)CCCNC(=O)c1ccc2c(Cl)c3c(nc2c1)CCC3	TRPC4 agonist 124
CCn1nccc1C(=O)Nc1cc(Cl)cc(Cl)c1	TRPC4 inh -5 (no result: Pemphigus Ab inh)
N#Cc1ncc(-c2ccc3c(c2)OCCOCCOCCOCCOCCO3)nc1C#N	TRPC4 inh -6
CCC1C(=O)N=C(SCC(=O)Nc2ccc(C)cc2)N(c2ccccc2)C1=O (configuration not stated)	none (no result: Pemphigus Ab inh)
CN1CCN(CC(=O)NN(Cc2ccccc2)c2ccccc2)CC1	Pemphigus Ab inh 77
Cc1ccc(Sc2ccc(CN3CCCCC3)cc2[N+](=O)[O-])cc1	none
Cc1ccc2[nH]c(=O)c(CN(CCCN3CCOCC3)C(=O)NC3CCCCC3)cc2c1	Pemphigus Ab inh 93
Cc1ccc(NC(=O)CSc2ccc(C(N)=O)cc2[N+](=O)[O-])cc1	none
Cc1nc2nc(SCC(=O)O)nn2c(C)c1Cc1ccccc1Cl	none

Assay outcomes: PubChem BioAssay, several laboratories
